Experimental data as given in ChEMBL document CHEMBL4706772, “Structure-Based Design of A-1293102, a Potent and Selective BCL-X Inhibitor” (ACS Med Chem Lett, 2021).

Experiments:
MOLT-4 [1] = test: Cytotoxicity against human MOLT-4 cells assessed as reduction in cell viability measured after 48 hrs by celltiter-glo assay; format: functional, cell-based; details: MOLT-4, 48 h
Bcl-2-like protein 1 [2] = target: T1, Bcl-2-like protein 1 (Homo sapiens, UniProt Q07817); test: Binding affinity to N-terminal GST-tagged BCL-XL (unknown origin) assessed as dissociation rate constant by SPR analysis
T1 sequence (Q07817 whole entry): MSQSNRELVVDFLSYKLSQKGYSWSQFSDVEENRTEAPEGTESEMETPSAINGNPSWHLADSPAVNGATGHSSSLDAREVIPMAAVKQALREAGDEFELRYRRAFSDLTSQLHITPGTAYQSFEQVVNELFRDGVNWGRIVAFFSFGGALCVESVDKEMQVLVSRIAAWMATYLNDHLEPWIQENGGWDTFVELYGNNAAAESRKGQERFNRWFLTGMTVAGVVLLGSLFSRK

[3] = target: Induced myeloid leukemia cell differentiation protein Mcl-1 (Homo sapiens, UniProt Q07820); test: Inhibition of F-Bak binding to GST-tagged MCL1 (unknown origin) measured after 1 hr by TR-FRET assay
Chain of Induced myeloid leukemia cell differentiation protein Mcl-1 (Q07820 whole entry): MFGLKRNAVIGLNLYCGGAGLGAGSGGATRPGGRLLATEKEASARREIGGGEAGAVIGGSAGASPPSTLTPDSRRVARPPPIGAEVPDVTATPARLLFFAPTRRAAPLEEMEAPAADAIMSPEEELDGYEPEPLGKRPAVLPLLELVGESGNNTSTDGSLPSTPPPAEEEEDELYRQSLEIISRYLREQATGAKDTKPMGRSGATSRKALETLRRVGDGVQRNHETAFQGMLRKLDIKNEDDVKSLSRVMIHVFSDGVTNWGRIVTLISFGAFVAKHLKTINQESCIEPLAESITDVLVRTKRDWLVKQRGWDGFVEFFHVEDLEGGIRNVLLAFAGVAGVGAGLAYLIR

Homo sapiens = organism: Homo sapiens; test: Selectivity ratio of Ki for inhibition of F-Bak binding to GST-tagged BCL2 (unknown origin) to Ki for inhibition of F-Bak binding to GST-tagged BCL-XL (unknown origin)
Bcl-2-like protein 1 [4] = target: T1, Bcl-2-like protein 1; test: Binding affinity to N-terminal GST-tagged BCL-XL (unknown origin) assessed as equilibrium dissociation constant by SPR analysis
Bcl-2-like protein 1 [5] = target: T1, Bcl-2-like protein 1; test: Binding affinity to N-terminal GST-tagged BCL-XL (unknown origin) assessed as association rate constant by SPR analysis
RS4-11 = test: Cytotoxicity against human RS4-11 cells assessed as reduction in cell viability measured after 48 hrs by celltiter-glo assay; format: functional, cell-based; details: RS4-11, 48 h
Bcl-2-like protein 1 [6] = target: T1, Bcl-2-like protein 1; test: Inhibition of F-Bak binding to GST-tagged BCL-XL (unknown origin) measured after 1 hr by TR-FRET assay
Bcl-2-like protein 1 [7] = target: T1, Bcl-2-like protein 1; test: Binding affinity to N-terminal GST-tagged BCL-XL (unknown origin) assessed as residence half-life by SPR analysis
MOLT-4 [8] = test: Induction of apoptosis in human MOLT-4 cells assessed as activation of caspase-3/7 measured after 24 hrs by caspase-3/7 fluorescence assay; format: functional, cell-based
In short: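 MOLT-4 cells incubated 24 h with a rising concentration series of inhibitor. Read-out was caspase-3 and caspase-7 activation, reported as percentage of caspase-3/-7-positive cells.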

MOLT-4 [9] = test: Induction of mitochondrial membrane depolarization in human MOLT-4 cells measured after 24 hrs; format: functional, cell-based
[10] = target: Apoptosis regulator Bcl-2 (Homo sapiens, UniProt P10415); test: Inhibition of F-Bak binding to GST-tagged BCL2 (unknown origin) measured after 1 hr by TR-FRET assay
Chain of Apoptosis regulator Bcl-2 (P10415 whole entry): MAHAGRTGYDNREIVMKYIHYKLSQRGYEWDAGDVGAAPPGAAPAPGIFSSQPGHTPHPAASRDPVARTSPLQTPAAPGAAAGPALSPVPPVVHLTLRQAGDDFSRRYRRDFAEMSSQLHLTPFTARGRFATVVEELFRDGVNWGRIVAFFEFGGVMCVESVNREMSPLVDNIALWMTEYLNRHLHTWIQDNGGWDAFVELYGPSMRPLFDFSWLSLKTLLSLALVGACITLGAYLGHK

MOLT-4 [11] = test: Induction of apoptosis in human MOLT-4 cells assessed as externalization of phosphatidylserine measured after 24 hrs by annexin-V staining based flow cytometry; format: functional, cell-based
In short: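 Phosphatidylserine exposure in MOLT-4 cells was scored by annexin V binding after 24 h exposure to increasing inhibitor concentrations. Results are expressed as percent annexin V-positive cells.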

For `CN(C)CC[C@H](CSc1ccccc1)Nc1ccc(S(=O)(=O)NC(=O)c2csc(N3CCc4cccc(C(=O)Nc5nc6ccccc6s5)c4C3)n2)cc1[N+](=O)[O-]`, the EC50 (MOLT-4 [1]) was > 5000 nM, the K (Bcl-2-like protein 1 [2]) was 0.0109 s⁻¹ and the Ki [3] was > 1560 nM. For the same compound, the Ratio Ki (Homo sapiens) was > 220, the Kd (Bcl-2-like protein 1 [4]) was 0.5 nM and the K (Bcl-2-like protein 1 [5]) was 2.18 10^7/M/s. For the same compound, the EC50 (RS4-11) was > 5000 nM, the Ki (Bcl-2-like protein 1 [6]) was 0.14 nM and the T1/2 (Bcl-2-like protein 1 [7]) was 1 min.
In the case of `O=C(NS(=O)(=O)c1ccc(N[C@H](CCN2CCOCC2)CSc2ccccc2)c(S(=O)(=O)C(F)(F)F)c1)c1csc(N2CCc3cccc(C(=O)Nc4nc5ccccc5s4)c3C2)n1`, the EC50 (MOLT-4 [1]) is reported as 80 nM, the K (Bcl-2-like protein 1 [2]) is reported as 0.000234 s⁻¹ and the Ki [3] is reported as > 3900 nM. For the same compound, the Ratio Ki (Homo sapiens) was > 220, the Activity (MOLT-4 [8]) was “Dose-dependent effect” and the Kd (Bcl-2-like protein 1 [4]) was 0.4 nM. The K (Bcl-2-like protein 1 [5]) was 5.88 10^5/M/s, the Activity (MOLT-4 [9]) was “Dose-dependent effect” and the EC50 (RS4-11) was > 5000 nM. The Ki [10] was 193 nM, the Ki (Bcl-2-like protein 1 [6]) was 0.43 nM and the Activity (MOLT-4 [11]) was “Dose-dependent effect”. For the same compound, the T1/2 (Bcl-2-like protein 1 [7]) was 49 min.
